Our source for the Stability and IC50 values is ChEMBL document CHEMBL1772965, “Analogues and derivatives of oncrasin-1, a novel inhibitor of the C-terminal domain of RNA polymerase II and their antitumor activities” (J Med Chem, 2011).

Series [1] can be described thus: Stability of compound at pH 2. Type of series: physicochemical. The settings on record: buffer.
Series [2] is described as follows: Stability of compound at pH 7.4. It is filed as physicochemical. The settings on record: buffer.
Another series relates to NCI-H460. As to the kind of experiment: Cytotoxicity against human H460 cells assessed as cell viability after 3 days by sulforhodamine B assay. It is filed as functional, cell-based. Conditions: NCI-H460, 72 h. The essentials:
(§1)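 Monolayer cultures were grown in RPMI-1640 or DMEM with 10% heat-inactivated fetal calf serum and penicillin/streptomycin, at 37°C and 5% CO2. Cells were exposed for 3 days to compound from 10−4.5 M (31.6 μM) down to 10−8 M (10 nM), with 1% DMSO as the control. Viability was read by sulforhodamine B. IC50 was the dose halving surviving cells versus control, run in quadruplicate and repeated at least three times.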
(In general: In SRB staining, fixed cells bind dye roughly in proportion to their protein.)

A short description of series [3]: Cytotoxicity against mutant K-ras-transformed human T29Kt1 cells assessed as cell viability after 3 days by sulforhodamine B assay. It is filed as functional, cell-based. The settings on record: T29Kt1, 72 h. The procedure, abridged: as §1
Series [4] in a line: Cytotoxicity against human T29 cells assessed as cell viability after 3 days by sulforhodamine B assay. Type of series: cell-based. The settings on record: T29, 72 h. The essentials:
as §1

Series [5] can be described thus: Stability of compound at pH 9. It is filed as physicochemical. The settings on record: buffer.
Series [6] can be described thus: Stability of compound at pH 4. It is filed as physicochemical. The settings on record: buffer.
Series [7] in a line: Stability of compound at pH 6. It is filed as physicochemical. The settings on record: buffer.

As usually defined, the IC50 is the concentration that inhibits the measured activity by half. For `O=CC1C(=O)N(Cc2ccc(Cl)cc2)c2cc(Cl)ccc21` (stereo unspecified), the Stability result in series [1] and in series [2] was “Stable” throughout. Also, the IC50 with NCI-H460 stood at 18.2 µM; in series [3], 18.2 µM; in series [4] it was 18.6 µM.

For `O=Cc1cn(Cc2cccc(Cl)c2)c2ccccc12`, the Stability entry in series [1] and in series [2] was “Stable” in each case. Also, the half-inhibitory concentration (IC50) with NCI-H460 is 0.037 µM; in series [3] it was 0.37 µM; in series [4] it was over 31.6 µM.

Consider `OCc1cn(Cc2cccc(C(F)(F)F)c2)c2ccccc12`, for which the Stability entry in series [1] was “Unstable”; in series [5], “Stable”; in series [6], “Stable”; in series [2] it was “Stable”; in series [7] it was “Stable”. Moreover, the figures for the IC50 (with NCI-H460; in series [3]; in series [4]) were 0.039 µM, 0.56 µM and over 31.6 µM, respectively.

With `CC(=O)OCc1cn(Cc2ccc(Cl)cc2)c2ccccc12`, the IC50 in the series with NCI-H460 is 0.039 µM; in series [3], 0.063 µM; in series [4] it was over 31.6 µM.

In the case of `CC(C)Cn1cc(C=O)c2ccccc21`, the Stability result in series [1] and in series [2] was “Stable” throughout. For the same compound, the IC50 with NCI-H460 is 1.99 µM; in series [3], over 31.6 µM; in series [4], over 31.6 µM.

For `O=Cc1cn(Cc2cccc(Br)c2)c2ccccc12`, the Stability entry in series [1] and in series [2] was “Stable” in each case. The concentration for half-maximal inhibition (IC50) is 0.039 µM in the series with NCI-H460, 1.58 µM in series [3] and over 31.6 µM in series [4].

As to `O=C(NC1CCCCC1)OCc1cn(Cc2ccc(Cl)cc2)c2ccccc12`, the IC50 in the series on NCI-H460 is 0.02 µM; in series [3] it was 0.2 µM; in series [4], over 31.6 µM.

As to `OCCCc1cn(Cc2ccccc2)c2ccccc12`, the concentration for half-maximal inhibition (IC50) (with NCI-H460; in series [3]; in series [4]) was over 31.6 µM throughout.

`O=Cc1cn(CCCOc2ccc(Cl)cc2)c2ccccc12`: the Stability result in series [1] and in series [2] was “Stable” throughout. The 50% inhibitory concentration (IC50) with NCI-H460 is 0.045 µM; in series [3], 4.89 µM; in series [4], over 31.6 µM.

Take `CC(=O)c1cn(Cc2cccc(Cl)c2)c2ccccc12`: the IC50 (in the series with NCI-H460; in series [3]; in series [4]) was over 31.6 µM in each case.

`COC(=O)CNCc1cn(Cc2ccc(Cl)cc2)c2ccccc12`: the figures for the concentration for half-maximal inhibition (IC50) (in the series with NCI-H460; in series [3]; in series [4]) were 0.1 µM, 5.01 µM and 31.6 µM, respectively.

Turning to `O=Cc1cn(Cc2ccc(Br)c(Br)c2)c2ccccc12`, the Stability result in series [1] and in series [2] was “Stable” throughout. The 50% inhibitory concentration (IC50) in the series with NCI-H460 was 0.063 µM; in series [3] it was 0.63 µM; in series [4], over 31.6 µM.

As for `Cc1cccc(Cn2cc(C=O)c3ccccc32)c1`, the Stability entry in series [1] and in series [2] was “Stable” each time. The values for the half-inhibitory concentration (IC50) (with NCI-H460; in series [3]; in series [4]) were 0.039 µM, 6.3 µM and over 31.6 µM, respectively.

As for `O=Cc1cn(Cc2cccc(C(F)(F)F)c2)c2ccccc12`, the Stability result in series [1] and in series [2] was “Stable” throughout. Also, the figures for the IC50 (in the series with NCI-H460; in series [3]; in series [4]) were 0.14 µM, 1.78 µM and over 31.6 µM, respectively.

`O=Cc1cn(Cc2cccc(F)c2)c2ccccc12`: the Stability entry in series [1] and in series [2] was “Stable” throughout. Also, the IC50 was 0.031 µM with NCI-H460, 2.63 µM in series [3] and over 31.6 µM in series [4].

Regarding `O=Cc1cn(Cc2ccccc2)c2ccccc12`, the Stability entry in series [1] and in series [2] was “Stable” throughout. Moreover, the 50% inhibitory concentration (IC50) in the series with NCI-H460 was 0.045 µM; in series [3], 5 µM; in series [4], over 31.6 µM.

In the case of `O=C(O)c1cn(Cc2ccccc2)c2ccccc12`, the half-maximal inhibitory concentration (IC50) (in the series with NCI-H460; in series [3]; in series [4]) was over 31.6 µM in each case.

Consider `O=Cc1cn(Cc2ccc(Cl)cc2)c2ccccc12`, for which the Stability entry in series [1] and in series [2] was “Stable” each time. For the same compound, the values for the IC50 (in the series on NCI-H460; in series [3]; in series [4]) were 0.25 µM, 2.51 µM and over 31.6 µM, respectively.

With `COCc1cn(Cc2ccc(Cl)cc2)c2ccccc12`, the IC50 with NCI-H460 was 1.99 µM; in series [3], 7.94 µM; in series [4], over 31.6 µM.

`O=Cc1cn(Cc2ccc(Cl)cc2)c2cc(Br)ccc12`: the Stability result in series [1] and in series [2] was “Stable” each time. Moreover, the results for the half-inhibitory concentration (IC50) (in the series on NCI-H460; in series [3]; in series [4]) were 0.09 µM, 32 µM and 21 µM, respectively.

Turning to `O=C(O)c1cn(Cc2ccc(Cl)cc2)c2ccccc12`, the IC50 (in the series on NCI-H460; in series [3]; in series [4]) was over 31.6 µM in each case.

With `O=Cc1cn(Cc2ccc(C(F)(F)F)cc2)c2ccccc12`, the Stability entry in series [1] and in series [2] was “Stable” each time. The IC50 in the series on NCI-H460 was 1.58 µM; in series [3], over 31.6 µM; in series [4] it was over 31.6 µM.

For the compound `O=Cc1cn(Cc2ccc(Cl)cc2)c2cc(F)ccc12`, the Stability result in series [1] and in series [2] was “Stable” in each case. Further, the results for the IC50 (in the series with NCI-H460; in series [3]; in series [4]) were 0.12 µM, 9.19 µM and over 31.6 µM, respectively.

Take `O=Cc1cn(Cc2cccc([N+](=O)[O-])c2)c2ccccc12`: the Stability result in series [1] and in series [2] was “Stable” each time. The figures for the 50% inhibitory concentration (IC50) (in the series with NCI-H460; in series [3]; in series [4]) were 0.039 µM, 0.5 µM and over 31.6 µM, respectively.

Turning to `COC(=O)c1cn(Cc2ccc(Br)cc2)c2ccccc12`, the IC50 in the series with NCI-H460 came out at 5 µM; in series [3], 6.3 µM; in series [4], 5 µM.

As for `N#Cc1cn(Cc2cccc(Cl)c2)c2ccccc12`, the concentration for half-maximal inhibition (IC50) (with NCI-H460; in series [3]; in series [4]) was over 31.6 µM each time.

For the compound `c1ccc(Cn2ccc3ccccc32)cc1`, the IC50 (with NCI-H460; in series [3]; in series [4]) was over 31.6 µM in each case.

As to `Clc1cccc(Cn2cc(Cc3cn(Cc4cccc(Cl)c4)c4ccccc34)c3ccccc32)c1`, the 50% inhibitory concentration (IC50) (in the series on NCI-H460; in series [3]; in series [4]) was over 31.6 µM throughout.

`OCc1cc2cc(F)ccc2n1Cc1ccc(Cl)cc1`: the half-inhibitory concentration (IC50) in the series with NCI-H460 is 11.5 µM; in series [3], 15.1 µM; in series [4] it was 17.4 µM.

In the case of `O=Cc1cn(Cc2ccc(Cl)cc2)c2ccc(Cl)cc12`, the Stability entry in series [1] and in series [2] was “Stable” in each case. Further, the IC50 with NCI-H460 was 0.4 µM; in series [3], 10 µM; in series [4], over 31.6 µM.

Turning to `COC(=O)c1cn(Cc2ccc(Cl)cc2)c2ccccc12`, the values for the IC50 (in the series with NCI-H460; in series [3]; in series [4]) were 31.6 µM, 25.1 µM and 17.7 µM, respectively.

As for `O=Cc1cn(Cc2ccc(Cl)cc2Cl)c2ccccc12`, the Stability entry in series [1] and in series [2] was “Stable” each time. The IC50 is 0.1 µM in the series with NCI-H460, 1.58 µM in series [3] and over 31.6 µM in series [4].

Consider `OCCc1cn(Cc2ccc(Cl)cc2)c2ccccc12`, for which the half-maximal inhibitory concentration (IC50) (in the series with NCI-H460; in series [3]; in series [4]) was over 31.6 µM throughout.

In the case of `CC(=O)c1cn(Cc2ccc(Cl)cc2)c2ccccc12`, the IC50 (in the series with NCI-H460; in series [3]; in series [4]) was over 31.6 µM each time.

`CC(=O)c1cn(Cc2ccccc2Cl)c2ccccc12`: the IC50 (with NCI-H460; in series [3]; in series [4]) was over 31.6 µM in each case.

As to `Cc1cn(Cc2ccc(Cl)cc2)c2ccccc12`, the IC50 (with NCI-H460; in series [3]; in series [4]) was over 31.6 µM in each case.

Consider `CC(O)c1cn(Cc2ccc(Cl)cc2)c2ccccc12` (stereo unspecified), for which the 50% inhibitory concentration (IC50) in the series on NCI-H460 is 25.1 µM; in series [3], 19.9 µM; in series [4], over 31.5 µM.

In the case of `O=Cc1cn(Cc2ccc(Cl)cc2)c2ccc(F)cc12`, the Stability entry in series [1] and in series [2] was “Stable” in each case. In addition, the IC50 in the series on NCI-H460 is 0.29 µM; in series [3], 9.09 µM; in series [4] it was over 31.6 µM.

For the compound `Brc1cccc(Cn2cc(Cc3cn(Cc4cccc(Br)c4)c4ccccc34)c3ccccc32)c1`, the half-inhibitory concentration (IC50) (with NCI-H460; in series [3]; in series [4]) was over 31.6 µM in each case.

Regarding `CC(=O)c1cn(Cc2ccccc2)c2ccccc12`, the half-inhibitory concentration (IC50) was 10 µM in the series with NCI-H460, over 31.6 µM in series [3] and over 31.6 µM in series [4].

In the case of `O=Cc1cn(Cc2ccc(Br)cc2)c2ccccc12`, the Stability entry in series [1] and in series [2] was “Stable” in each case. For the same compound, the results for the IC50 (in the series on NCI-H460; in series [3]; in series [4]) were 0.031 µM, 0.25 µM and over 31.6 µM, respectively.

With `O=Cc1cn(Cc2ccc([N+](=O)[O-])cc2)c2ccccc12`, the Stability result in series [1] and in series [2] was “Stable” throughout. Also, the IC50 was 0.5 µM with NCI-H460, 10 µM in series [3] and over 31.6 µM in series [4].

With `Cc1ccc(Cn2cc(C=O)c3ccccc32)cc1`, the Stability entry in series [1] and in series [2] was “Stable” throughout. Besides, the IC50 in the series on NCI-H460 was 0.063 µM; in series [3] it was 3.98 µM; in series [4] it was over 31.6 µM.

As to `O=Cc1cn(Cc2ccccc2F)c2ccccc12`, the Stability result in series [1] and in series [2] was “Stable” in each case. The IC50 is 0.1 µM in the series with NCI-H460, 0.31 µM in series [3] and over 31.6 µM in series [4].

With `O=Cc1cn(Cc2cccc(Cl)c2)c2ccc(F)cc12`, the Stability result in series [1] and in series [2] was “Stable” in each case. The values for the 50% inhibitory concentration (IC50) (in the series with NCI-H460; in series [3]; in series [4]) were 0.37 µM, 1.5 µM and over 31.6 µM, respectively.
